In brackets after ≈: the same amount, converted by molar mass. Activity calls are given as the source filed them.
Legend:
[1] = system: Staphylococcus epidermidis; assay: Bactericidal activity against biofilm of Staphylococcus epidermidis ATCC 35984 after overnight incubation; format: functional; details: RP62A
Enterococcus faecalis [2] = assay: Bactericidal activity against vancomycin-resistant and teicoplanin-sensitive Enterococcus faecalis ATCC 51299 harboring vanB gene after overnight incubation; format: functional
Enterococcus faecalis [3] = assay: Antibacterial activity against vancomycin and teicoplanin-resistant Enterococcus faecalis 15376 harboring vanA gene after 18 hrs by broth microdilution method; format: functional; details: Enterococcus faecalis, 15376, 18 h
[4] = system: Staphylococcus epidermidis; assay: Bactericidal activity against Staphylococcus epidermidis after overnight incubation; format: functional
Staphylococcus aureus [5] = assay: Bactericidal activity against methicillin-sensitive Staphylococcus aureus ATCC 29213 after overnight incubation; format: functional
Staphylococcus aureus [6] = assay: Bactericidal activity against methicillin-sensitive Staphylococcus aureus ATCC 33591 after overnight incubation; format: functional
Bacillus subtilis [7] = assay: Bactericidal activity against Bacillus subtilis ATCC 6633 after overnight incubation; format: functional
Bacillus subtilis [8] = assay: Antibacterial activity against Bacillus subtilis ATCC 6633 after 18 hrs by broth microdilution method; format: functional; details: ATCC 6633, 18 h
Enterococcus faecalis [9] = assay: Bactericidal activity against vancomycin and teicoplanin-sensitive Enterococcus faecalis ATCC 29212 after overnight incubation; format: functional
Enterococcus faecalis [10] = assay: Antibacterial activity against vancomycin-resistant and teicoplanin-sensitive Enterococcus faecalis ATCC 51299 harboring vanB gene after 18 hrs by broth microdilution method; format: functional; details: ATCC 51299, 18 h
Staphylococcus aureus [11] = assay: Antibacterial activity against methicillin-sensitive Staphylococcus aureus ATCC 33591 after 18 hrs by broth microdilution method; format: functional; details: ATCC 33591, 18 h
Enterococcus faecalis [12] = assay: Antibacterial activity against vancomycin and teicoplanin-sensitive Enterococcus faecalis ATCC 29212 after 18 hrs by broth microdilution method; format: functional; details: ATCC 29212, 18 h
[13] = system: Staphylococcus epidermidis; assay: Antibacterial activity against Staphylococcus epidermidis after 18 hrs by broth microdilution method; format: functional
Enterococcus faecalis [14] = assay: Bactericidal activity against vancomycin and teicoplanin-resistant Enterococcus faecalis 15376 harboring vanA gene after overnight incubation; format: functional
[15] = system: Staphylococcus epidermidis; assay: Antibacterial activity against biofilm of Staphylococcus epidermidis ATCC 35984 after 18 hrs by broth microdilution method; format: functional; details: RP62A
Staphylococcus aureus [16] = assay: Antibacterial activity against methicillin-sensitive Staphylococcus aureus ATCC 29213 after 18 hrs by broth microdilution method; format: functional; details: ATCC 29213, 18 h
Influenza A virus [17] = assay: Antiviral activity against Influenza A virus (A/Puerto Rico/8/34(H1N1)) assessed as inhibition of virus-induced cytopathic effect at highest concentration by cell-based assay; format: functional, organism-based; details: A/Puerto Rico/8/1934(H1N1)
Outline: (§1)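 Virus-induced cytopathic effect is scored visually in infected cell cultures. EC50 is defined as the compound concentration producing 50% inhibition of the CPE. A compound is recorded as not active when there is no inhibition at the highest concentration tested or at a subtoxic concentration.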

H3N2 subtype [18] = assay: Antiviral activity against Influenza A virus (A/Hong Kong/7/87(H3N2)) assessed as cell viability at subtoxic concentration by cell-based MTS assay; format: functional, organism-based; details: A/Hong Kong/7/1987(H3N2)
Influenza B virus [19] = assay: Antiviral activity against Influenza B virus (B/Hong Kong/5/72) assessed as cell viability at subtoxic concentration by cell-based MTS assay; format: functional; details: B/Hong Kong/05/1972
H3N2 subtype [20] = assay: Antiviral activity against Influenza A virus (A/Hong Kong/7/87(H3N2)) assessed as inhibition of virus-induced cytopathic effect at highest concentration by cell-based assay; format: functional, organism-based; details: A/Hong Kong/7/1987(H3N2); outline: as §1
Influenza A virus [21] = assay: Antiviral activity against Influenza A virus (A/Puerto Rico/8/34(H1N1)) assessed as cell viability at subtoxic concentration by cell-based MTS assay; format: functional, organism-based; details: A/Puerto Rico/8/1934(H1N1)
Influenza B virus [22] = assay: Antiviral activity against Influenza B virus (B/Hong Kong/5/72) assessed as inhibition of virus-induced cytopathic effect at highest concentration by cell-based assay; format: functional; details: B/Hong Kong/05/1972; outline: as §1

SMILES | MBC [1] | MBC (Enterococcus faecalis [2]) | MIC (Enterococcus faecalis [3]) | MBC [4] | MBC (Staphylococcus aureus [5]) | MBC (Staphylococcus aureus [6]) | MBC (Bacillus subtilis [7]) | MIC (Bacillus subtilis [8]) | MBC (Enterococcus faecalis [9]) | MIC (Enterococcus faecalis [10]) | MIC (Staphylococcus aureus [11]) | MIC (Enterococcus faecalis [12]) | MIC [13] | MBC (Enterococcus faecalis [14]) | MIC [15] | MIC (Staphylococcus aureus [16]) | inhibition (Influenza A virus [17]) | inhibition (H3N2 subtype [18]) | inhibition (Influenza B virus [19]) | inhibition (H3N2 subtype [20]) | also measured
CN[C@H](CC(C)C)C(=O)N[C@H]1C(=O)N[C@@H](CC(N)=O)C(=O)N[C@H]2C(=O)N[C@H]3C(=O)N[C@H](C(=O)N[C@H](C(=O)O)c4cc(O)cc(O)c4-c4cc3ccc4O)[C@H](O)c3ccc(c(Cl)c3)Oc3cc2cc(c3O[C@@H]2O[C@H](CO)[C@@H](O)[C@H](O)[C@H]2O[C@H]2C[C@](C)(N)[C@H](O)[C@H](C)O2)Oc2ccc(cc2Cl)[C@H]1O [VANCOMYCIN] | 4 µg/mL (≈ 2.76 µM) | 16 µg/mL (≈ 11 µM) | > 256 µg/mL | 4 µg/mL (≈ 2.76 µM) | 4 µg/mL (≈ 2.76 µM) | 4 µg/mL (≈ 2.76 µM) | 4 µg/mL (≈ 2.76 µM) | 1 µg/mL (≈ 0.69 µM) | 16 µg/mL (≈ 11 µM) | 16 µg/mL (≈ 11 µM) | – | – | – | – | – | – | – | – | – | – | –
CC(=O)N[C@H]1[C@H](O[C@@H]2c3ccc(c(Cl)c3)Oc3cc4cc(c3O)Oc3ccc(cc3Cl)C[C@H]3NC(=O)[C@H](n5cc(COc6ccc(-c7ccccc7)cc6)nn5)c5ccc(O)c(c5)Oc5cc(O)cc(c5)[C@H](NC3=O)C(=O)N[C@H]4C(=O)N[C@H]3C(=O)N[C@@H]2C(=O)N[C@@H](C(=O)O)c2cc(O)cc(O)c2-c2cc3ccc2O)O[C@H](CO)[C@@H](O)[C@@H]1O | – | 0.25 µg/mL (≈ 0.153 µM) | 0.5 µg/mL (≈ 0.306 µM) | – | 0.25 µg/mL (≈ 0.153 µM) | 0.25 µg/mL (≈ 0.153 µM) | 0.25 µg/mL (≈ 0.153 µM) | 0.5 µg/mL (≈ 0.306 µM) | 0.25 µg/mL (≈ 0.153 µM) | 0.5 µg/mL (≈ 0.306 µM) | 0.5 µg/mL (≈ 0.306 µM) | 0.5 µg/mL (≈ 0.306 µM) | 0.5 µg/mL (≈ 0.306 µM) | 0.25 µg/mL (≈ 0.153 µM) | 0.5 µg/mL (≈ 0.306 µM) | 0.5 µg/mL (≈ 0.306 µM) | – | – | – | – | –
COC(=O)[C@@H]1NC(=O)[C@H]2NC(=O)[C@H](NC(=O)[C@@H]3NC(=O)[C@H]4NC(=O)[C@@H](Cc5ccc(c(Cl)c5)Oc5cc3cc(c5O)Oc3ccc(cc3Cl)[C@H]2O[C@@H]2O[C@H](CO)[C@@H](O)[C@H](O)[C@H]2NC(C)=O)NC(=O)[C@H](N=[N+]=[N-])c2ccc(O)c(c2)Oc2cc(O)cc4c2)c2ccc(O)c(c2)-c2c(O)cc(O)cc21 | 8 µg/mL (≈ 5.55 µM) | 256 µg/mL (≈ 178 µM) | 16 µg/mL (≈ 11.1 µM) | 4 µg/mL (≈ 2.77 µM) | 8 µg/mL (≈ 5.55 µM) | 8 µg/mL (≈ 5.55 µM) | 8 µg/mL (≈ 5.55 µM) | 8 µg/mL (≈ 5.55 µM) | 256 µg/mL (≈ 178 µM) | 16 µg/mL (≈ 11.1 µM) | 4 µg/mL (≈ 2.77 µM) | 16 µg/mL (≈ 11.1 µM) | 4 µg/mL (≈ 2.77 µM) | 256 µg/mL (≈ 178 µM) | 8 µg/mL (≈ 5.55 µM) | 4 µg/mL (≈ 2.77 µM) | inactive | inactive | inactive | inactive | inhibition (Influenza A virus [21]): inactive; inhibition (Influenza B virus [22]): inactive
CCCCCCCCCCOCc1cn([C@H]2C(=O)N[C@@H]3Cc4ccc(c(Cl)c4)Oc4cc5cc(c4O)Oc4ccc(cc4Cl)[C@@H](O)[C@@H]4NC(=O)[C@H](NC(=O)[C@@H]5NC(=O)[C@@H](NC3=O)c3cc(O)cc(c3)Oc3cc2ccc3O)c2ccc(O)c(c2)-c2c(O)cc(O)cc2[C@H](C(=O)OC)NC4=O)nn1 | 256 µg/mL (≈ 178 µM) | 256 µg/mL (≈ 178 µM) | 128 µg/mL (≈ 89.2 µM) | 64 µg/mL (≈ 44.6 µM) | 256 µg/mL (≈ 178 µM) | 256 µg/mL (≈ 178 µM) | 0.5 µg/mL (≈ 0.348 µM) | 0.5 µg/mL (≈ 0.348 µM) | 128 µg/mL (≈ 89.2 µM) | 64 µg/mL (≈ 44.6 µM) | 64 µg/mL (≈ 44.6 µM) | 32 µg/mL (≈ 22.3 µM) | 16 µg/mL (≈ 11.1 µM) | 256 µg/mL (≈ 178 µM) | 256 µg/mL (≈ 178 µM) | 128 µg/mL (≈ 89.2 µM) | inactive | inactive | inactive | inactive | inhibition (Influenza A virus [21]): inactive; inhibition (Influenza B virus [22]): inactive
COC(=O)[C@@H]1NC(=O)[C@H]2NC(=O)[C@H](NC(=O)[C@@H]3NC(=O)[C@H]4NC(=O)[C@H](NC(=O)[C@H](n5cc(COc6ccc(-c7ccccc7)cc6)nn5)c5ccc(O)c(c5)Oc5cc4cc(O)c5C)[C@H](O)c4ccc(cc4)Oc4cc3cc(c4O)Oc3ccc(cc3)[C@H]2O)c2ccc(O)c(c2)-c2c(O)cc(O)cc21 | – | – | > 256 µg/mL | – | – | – | – | > 256 µg/mL | – | > 256 µg/mL | > 256 µg/mL | > 256 µg/mL | > 256 µg/mL | – | > 256 µg/mL | > 256 µg/mL | inactive | inactive | inactive | inactive | inhibition (Influenza A virus [21]): inactive; inhibition (Influenza B virus [22]): inactive

Reference: ChEMBL document CHEMBL1156074, “Diazo transfer-click reaction route to new, lipophilic teicoplanin and ristocetin aglycon derivatives with high antibacterial and anti-influenza virus activity: an aggregation and receptor binding study” (J Med Chem, 2009)
